# pIC50: −log10 of the molar value.
# Columns and labels:
# CCRF S-180 [1] = assay: Compound was tested in vivo for antitumor activity against murine sarcoma 180 in mice at 0.25 mg/kg dosage and efficacy is expressed as T/C (mice were implanted subcutaneously with tumor cells and the drug was dosed intravenously); assay type: functional, Mus musculus; settings: route intravenous
# Method in brief: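 Sarcoma 180 cells passaged in adult male ddY mice and inoculated sc at the axillary region, 5 mice/group; iv dosing began 1 day after inoculation. Tumour volume = length × width²/2. T/C is treated over control mean tumour volume; effective at ≤42%, Mann–Whitney U test (p < 0.05).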
# HeLa [2] = assay: Compound was tested in vitro for anticellular activity against HeLa S3 cell growth at 1-hour exposure.; assay type: functional, cell-based; settings: Homo sapiens
# HeLa [3] = assay: Compound was tested in vitro for anticellular activity against HeLa S3 cell growth at 72-hour exposure.; assay type: functional, cell-based; settings: Homo sapiens
# Mus musculus [4] = species: Mus musculus; assay: Compound was tested for hematotoxicity and the number of white blood cells of tumor bearing mice on day 4(percent of control) was determined, expressed as percent of control; assay type: functional
# Method in brief: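 Sarcoma 180-bearing mice dosed iv starting 1 day after sc tumour inoculation; 4 days later orbital-vein blood drawn and white blood cells counted on a microcell counter; value is treated count as percent of control.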
# [5] = Aqueous solubility of the compound; assay type: physicochemical; settings: water; read-out: S
# Mus musculus [6] = species: Mus musculus; assay: Compound was tested for hematotoxicity and the number of peripheral platelets of normal mice on day 7 (percent of control) was determined, expressed as percent of control; assay type: functional
# Method in brief: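 Normal male ddY mice (mean weight 20 ± 1 g) given a single iv tail-vein injection of drug dissolved in saline; 7 days later orbital-vein blood drawn and platelets counted on a microcell counter; value is treated count as percent of control.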
# CCRF S-180 [7] = assay: Compound was tested in vivo for antitumor activity against murine sarcoma 180 in mice at 4 mg/kg dosage and efficacy is expressed as T/C (mice were implanted subcutaneously with tumor cells and the drug was dosed intravenously); settings: route intravenous
SMILES,T/C (CCRF S-180 [1]),pIC50 (HeLa [2]),pIC50 (HeLa [3]),Hematotoxicity (Mus musculus [4]) [%],solubility [5] [mg/mL],Hematotoxicity (Mus musculus [6]) [%],T/C (CCRF S-180 [7])
COC(=O)c1c(C)[nH]c2c(OC(=O)N3CCN(C)CC3)cc3c(c12)[C@H](CBr)CN3C(=O)/C=C/c1ccc(OC)nn1.Cl,0.31,5.96,7.05,115,> 20,51,
COC(=O)c1c(C)[nH]c2c(OC(=O)N3CCN(C)CC3)cc3c(c12)[C@H](CBr)CN3C(=O)/C=C/c1ccc(OC)nc1.Cl,0.36,6.05,6.96,92,> 20,38,
COC(=O)c1c(C)[nH]c2c1[C@@]13C[C@@H]1CN(C(=O)/C=C/c1ccc(OC)cn1)C3=CC2=O,,8.01,8.54,,,,
COC(=O)c1c(C)[nH]c2c1[C@@]13C[C@@H]1CN(C(=O)/C=C/c1ccc(OC)nc1)C3=CC2=O,,8.48,9.38,84,,50,0.6
COC(=O)c1c(C)[nH]c2c(OC(=O)N3CCN(C)CC3)cc3c(c12)[C@H](CBr)CN3C(=O)/C=C/c1cnc(OC)nc1.Cl,0.26,5.89,6.77,69,> 20,26,
COC(=O)c1c(C)[nH]c2c1[C@@]13C[C@@H]1CN(C(=O)/C=C/c1cnc(OC)nc1)C3=CC2=O,0.45,8.60,9.05,86,,28,
COC(=O)c1c(C)[nH]c2c(OC(=O)N3CCN(C)CC3)cc3c(c12)[C@H](CBr)CN3C(=O)/C=C/c1ccc(OC)cn1.Cl,0.5,5.89,6.82,105,> 20,38,
COC(=O)c1c(C)[nH]c2c1[C@@]13C[C@@H]1CN(C(=O)/C=C/c1ccc(OC)nn1)C3=CC2=O,,9.30,9.55,,,,
COC(=O)c1c(C)[nH]c2c1[C@@]13C[C@@H]1CN(C(=O)/C=C/c1ccc(OC)cc1)C3=CC2=O,0.34,,,63,,50,

# Source: ChEMBL document CHEMBL1132586, “New water-soluble duocarmycin derivatives: synthesis and antitumor activity of A-ring pyrrole compounds bearing beta-heteroarylacryloyl groups” (J Med Chem, 1999)
